# Measured values collected from several papers.
# Protocols differ between the studies behind these lines.
# PIK3CA: Phosphatidylinositol 4,5-bisphosphate 3-kinase catalytic subunit alpha isoform (PIK3CA, Homo sapiens, UniProt P42336)
# PIK3CA E542K: Phosphatidylinositol 4,5-bisphosphate 3-kinase catalytic subunit alpha isoform (PIK3CA, Homo sapiens, UniProt P42336, E542K)
Structure (SMILES),target,test,conditions,measurement,value
CCCCC(=O)Nc1ccc(-c2ccc3ncn(CCC)c(=O)c3c2)cn1,"Phosphatidylinositol 4,5-bisphosphate 3-kinase catalytic subunit alpha isoform (PIK3CA, Homo sapiens, UniProt P42336, M1043I)","binding, competition with immobilised ligand",0.5 µM,remaining binding,91%
Cc1cc(O)c(-c2ccc([C@@H](C)CN(C)C)cc2)c2c1[nH]c(=O)c1sccc12,PIK3CA,"enzyme activity, inhibitor",0.1 µM,inhibition,-4.62%
CC#CC(=O)N1CCC[C@H]1c1nc(-c2ccc(C(=O)Nc3ccccn3)cc2)c2c(N)nccn12,"Phosphatidylinositol 4,5-bisphosphate 3-kinase catalytic subunit alpha isoform (PIK3CA, Homo sapiens, UniProt P42336, C420R)","enzyme activity, inhibitor",1 µM,inhibition,17%
Cc1ccc(NC(=O)c2ccnc(C(F)(F)F)c2)cc1-c1cc(OCCO)nc(N2CCOCC2)c1,"Phosphatidylinositol 4,5-bisphosphate 3-kinase catalytic subunit alpha isoform (PIK3CA, Homo sapiens, UniProt P42336, H1047Y)",binding,1 µM,remaining binding,74%
C=CC(=O)N1CCC[C@@H](n2nc(-c3ccc(Oc4ccccc4)cc3)c3c(N)ncnc32)C1,"Phosphatidylinositol 4,5-bisphosphate 3-kinase catalytic subunit alpha isoform (PIK3CA, Homo sapiens, UniProt P42336, I800L)","enzyme activity, inhibitor",1 µM,inhibition,8%
COc1ccc2[nH]c3c4[nH]c5ccc(OC)cc5c4c4c(c3c2c1)C(=O)NC4=O,PIK3CA,binding,1 µM,remaining binding,91%
C=CC(=O)N1CCC([C@@H]2CCNc3c(C(N)=O)c(-c4ccc(Oc5ccccc5)cc4)nn32)CC1,PIK3CA,"enzyme activity, inhibitor",1 µM,inhibition,0%
C#Cc1cnc(Nc2ccnc(CO)c2)nc1Nc1ccccc1S(C)(=O)=NC#N (stereo not drawn),PIK3CA,cell-free assay,1 µM,remaining signal,100%
C1=C/COCc2cc(ccc2OCCN2CCCC2)Nc2nccc(n2)-c2cccc(c2)COC/1,PIK3CA E542K,binding,0.1 µM,remaining binding,68%
C[C@H]1CC[C@H](n2c3cnccc3c3cnc(Nc4ccc5c(n4)CCN(C(=O)CO)C5)nc32)CC1,PIK3CA E542K,cell-free assay,1 µM,remaining signal,100%
CO[C@@H]1[C@H](N(C)C(=O)c2ccccc2)C[C@H]2O[C@]1(C)n1c3ccccc3c3c4c(c5c6ccccc6n2c5c31)C(=O)NC4,"Phosphatidylinositol 4,5-bisphosphate 3-kinase catalytic subunit alpha isoform (PIK3CA, Homo sapiens, UniProt P42336, E545K)","enzyme activity, inhibitor",1 µM,inhibition,0%
C#Cc1cc(-c2cc(Nc3nc(N[C@@H](C)c4ccc(F)cn4)ncc3Cl)n[nH]2)ccc1C=O,PIK3CA,"enzyme activity, inhibitor",0.2 µM,inhibition,7.89%
